Assay results reported in ChEMBL document CHEMBL1132600.

Tests used:
[1] = substrate: CCCCC/C=C\C/C=C\C/C=C\C/C=C\CCCC(=O)NCCO; assay: (§1) V max value for hydrolysis by rat brain microsomal anandamide amidohydrolase (AAH).
Procedure, shortened: (§2)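 Sprague–Dawley rat brain microsomes (105000g pellet) at 0.3 mg/mL protein, 37 °C, pH 7.4, BSA as carrier. Varied substrate concentrations, sampled at least four times within the linear initial range. Arachidonic acid formed measured by RP-HPLC (UV 204 nm, calibration curve). Initial velocity vs substrate concentration fitted to Michaelis–Menten.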

[2] = substrate: CCCCC/C=C\C/C=C\C/C=C\C/C=C\CCCC(=O)N[C@@H](C)CO; assay: as §1; procedure, shortened: as §2
[3] = substrate: CCCCC/C=C\C/C=C\C/C=C\C/C=C\CCCC(=O)N[C@H](C)CO; assay: as §1; procedure, shortened: as §2
[4] = substrate: CCCCC/C=C\C/C=C\C/C=C\C/C=C\CCCC(N)=O; assay: as §1; procedure, shortened: as §2
[5] = substrate: CCCCC/C=C\C/C=C\C/C=C\C/C=C\CCCC(=O)NCCO; assay: (§3) Km value for hydrolysis by rat brain microsomal anandamide amidohydrolase (AAH).; procedure, shortened: as §2
[6] = substrate: CCCCC/C=C\C/C=C\C/C=C\C/C=C\CCCC(=O)N[C@@H](C)CO; assay: as §3; procedure, shortened: as §2
[7] = substrate: CCCCC/C=C\C/C=C\C/C=C\C/C=C\CCCC(=O)N[C@H](C)CO; assay: as §3; procedure, shortened: as §2
[8] = substrate: CCCCC/C=C\C/C=C\C/C=C\C/C=C\CCCC(=O)Nc1ccccc1O; assay: as §3; procedure, shortened: as §2
[9] = substrate: CCCCC/C=C\C/C=C\C/C=C\C/C=C\CCCC(N)=O; assay: as §3; procedure, shortened: as §2
[10] = substrate: CCCCC/C=C\C/C=C\C/C=C\C/C=C\CCCC(=O)Nc1ccccc1O

B1: Fatty-acid amide hydrolase 1 (Rattus norvegicus), P97612 (protein)
chain: MVLSEVWTTLSGVSGVCLACSLLSAAVVLRWTGRQKARGAATRARQKQRASLETMDKAVQRFRLQNPDLDSEALLTLPLLQLVQKLQSGELSPEAVFFTYLGKAWEVNKGTNCVTSYLTDCETQLSQAPRQGLLYGVPVSLKECFSYKGHDSTLGLSLNEGMPSESDCVVVQVLKLQGAVPFVHTNVPQSMLSFDCSNPLFGQTMNPWKSSKSPGGSSGGEGALIGSGGSPLGLGTDIGGSIRFPSAFCGICGLKPTGNRLSKSGLKGCVYGQTAVQLSLGPMARDVESLALCLKALLCEHLFTLDPTVPPLPFREEVYRSSRPLRVGYYETDNYTMPSPAMRRALIETKQRLEAAGHTLIPFLPNNIPYALEVLSAGGLFSDGGRSFLQNFKGDFVDPCLGDLILILRLPSWFKRLLSLLLKPLFPRLAAFLNSMRPRSAEKLWKLQHEIEMYRQSVIAQWKAMNLDVLLTPMLGPALDLNTPGRATGAISYTVLYNCLDFPAGVVPVTTVTAEDDAQMELYKGYFGDIWDIILKKAMKNSVGLPVAVQCVALPWQEELCLRFMREVEQLMTPQKQPS
- Vmax (nM min-1 mg-1) [1]: 1.4
- Vmax (nM min-1 mg-1) [2]: 0.39
- Vmax (nM min-1 mg-1) [3]: 0.37
- Vmax (nM min-1 mg-1) [4]: 2.89
- Km [5]: 2.78 µM
- Km [6]: 7.94 µM
- Km [7]: 33 µM
- Km [8]: 7.31 µM
- Km [9]: 2.34 µM
- Vmax (nM min-1 mg-1) [10]: 3.17
